Assay results from ChEMBL document CHEMBL3112440, “Design, synthesis, and SAR of a series of activated protein C (APC) inhibitors with selectivity against thrombin for the treatment of haemophilia” (Bioorg Med Chem Lett, 2014).
The source made the active and inactive calls. The calls are words filed in the database; no cut-off is given here.

Assays:
[1] = species: Homo sapiens; test: Selectivity ratio of IC50 for human thrombin to IC50 for human APC
[2] = molecular target: T1, Vitamin K-dependent protein C (Homo sapiens, UniProt P04070); test: Inhibition of human APC using S-2366 as substrate preincubated for 300 seconds followed by substrate addition measured after 40 mins by spectrophotometric analysis
[3] = molecular target: Coagulation factor IX (Homo sapiens) (UniProt P00740); test: Inhibition of coagulation factor 9a (unknown origin)-mediated hydrolysis of Z-D-Arg-Gly-Arg-pNA at 100 uM relative to control
[4] = molecular target: T2, Coagulation factor XI (Homo sapiens, UniProt P03951); test: Inhibition of human coagulation factor 11a using S-2366 as substrate preincubated for 300 seconds followed by substrate addition measured after 40 mins by spectrophotometric analysis
[5] = molecular target: T3, Coagulation factor VII (Homo sapiens, UniProt P08709); test: Inhibition of human coagulation factor 7a using spectrozyme as substrate preincubated for 300 seconds followed by substrate addition measured after 40 mins by spectrophotometric analysis in presence of tissue factor
T3 sequence (P08709 whole entry): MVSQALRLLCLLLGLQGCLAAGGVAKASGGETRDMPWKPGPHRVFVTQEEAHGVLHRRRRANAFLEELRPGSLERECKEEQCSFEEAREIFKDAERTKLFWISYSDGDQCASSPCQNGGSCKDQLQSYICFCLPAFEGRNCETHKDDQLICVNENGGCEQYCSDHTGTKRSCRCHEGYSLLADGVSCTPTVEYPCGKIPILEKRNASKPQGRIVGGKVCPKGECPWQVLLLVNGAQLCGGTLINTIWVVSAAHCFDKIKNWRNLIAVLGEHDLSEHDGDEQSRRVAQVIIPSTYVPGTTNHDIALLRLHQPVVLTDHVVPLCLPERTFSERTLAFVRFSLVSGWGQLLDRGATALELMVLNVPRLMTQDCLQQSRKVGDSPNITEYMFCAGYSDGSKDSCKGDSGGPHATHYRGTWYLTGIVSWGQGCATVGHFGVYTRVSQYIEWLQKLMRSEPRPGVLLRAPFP

[6] = molecular target: T3, Coagulation factor VII; test: Competitive inhibition of human coagulation factor 7a using spectrozyme as substrate
Procedure, shortened: (§1)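 Ki values were calculated from the IC50 values measured in the enzyme screening assays.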

[7] = molecular target: T4, Prothrombin (Homo sapiens, UniProt P00734); test: Competitive inhibition of human thrombin using S-2366 as substrate; procedure, shortened: as §1
[8] = molecular target: T5, Coagulation factor X (Homo sapiens, UniProt P00742); test: Inhibition of human coagulation factor 10a using S-2765 as substrate preincubated for 300 seconds followed by substrate addition measured after 40 mins by spectrophotometric analysis
[9] = tested on: Plasma; test: Antifibrinolytic activity in human citrated plasma assessed as prolongation of clot-lysis time at 28 uM by spectrophotometric analysis; assay type: functional, cell-free
Procedure, shortened: (§2)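 Citrated plasma from healthy volunteers. Tissue plasminogen activator was added to start plasmin generation, and clot-lysis time was recorded with test compound present (n = 2).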

[10] = molecular target: T1, Vitamin K-dependent protein C; test: Competitive inhibition of human APC using S-2366 as substrate; procedure, shortened: as §1
[11] = Lipophilicity, log D of the compound at pH 7.4 by chromatographic method; assay type: physicochemical; conditions: buffer
[12] = molecular target: T4, Prothrombin; test: Inhibition of human thrombin using S-2366 as substrate preincubated for 300 seconds followed by substrate addition measured after 40 mins by spectrophotometric analysis
[13] = molecular target: T2, Coagulation factor XI; test: Competitive inhibition of human coagulation factor 11a using S-2366 as substrate; procedure, shortened: as §1
[14] = molecular target: T5, Coagulation factor X; test: Competitive inhibition of human coagulation factor 10a using S-2765 as substrate; procedure, shortened: as §1
[15] = tested on: Plasma; test: Antifibrinolytic activity in human citrated plasma assessed as prolongation of clot-lysis time at 101 uM by spectrophotometric analysis; assay type: functional, cell-free; procedure, shortened: as §2

SMILES | Ratio IC50 [1] | IC50 [2] [µM] | inhibition [3] | IC50 [4] [µM] | IC50 [5] [µM] | Ki [6] [µM] | Ki [7] [µM] | IC50 [8] [µM] | Ki [10] [µM] | chromatographic logD [11] | IC50 [12] [µM] | Ki [13] [µM] | Ki [14] [µM] | Activity [9] | Activity [15]
N=C(N)c1ccc(CNC(=O)C(CCC2CCNCC2)NC(=O)[C@H](N)CC2CCCCC2)cc1 (mixture of isomers) | 8.9 | 3.1 | – | – | – | – | 15 | – | 0.9 | – | 28 | – | – | – | –
N=C(N)c1ccc(CNC(=O)[C@H](Cc2cccc3ccccc23)NC(=O)[C@@H](CC2CCCCC2)NCC(=O)O)cc1 | 11 | 1.1 | – | – | – | – | 6 | – | 0.3 | 1.97 | 12 | – | – | – | –
N=C(N)c1ccc(CNC(=O)C(Cc2ccc(CN)cc2)NC(=O)[C@@H](CC2CCCCC2)NCC(=O)O)cc1 (mixture of isomers) | 3.3 | 1.1 | – | 43 | – | – | 2 | 42 | 0.3 | – | 3.7 | 19 | 14 | – | –
N=C(N)c1ccc(CNC(=O)[C@@H](NC(=O)[C@@H](CC2CCCCC2)NCC(=O)O)C2CCNCC2)cc1 | 8.4 | 3.1 | – | > 44 | – | – | 14 | – | 0.9 | – | 26 | > 19 | – | – | –
N=C(N)c1ccc(CNC(=O)[C@@H]2CCN2C(=O)[C@H](NCC(=O)O)C2CCCCC2)cc1 | – | 1.3 | – | 20 | 3.3 | – | – | 21 | – | – | – | – | – | – | –
N=C(N)c1ccc(CNC(=O)[C@@H](CC2CCCN2)NC(=O)[C@@H](CC2CCCCC2)NCC(=O)O)cc1 (mixture of isomers) | 1 | > 44 | – | – | – | – | – | – | – | – | > 44 | – | – | – | –
N=C(N)c1ccc(CNC(=O)[C@H](Cc2ccc(O)cc2)NC(=O)[C@@H](CC2CCCCC2)NCC(=O)O)cc1 | 15 | 0.26 | – | 1.9 | – | – | 2 | 23 | 0.1 | 0.02 | 3.9 | 0.8 | 8 | – | –
N=C(N)NCCC[C@H](NC(=O)[C@@H](CC1CCCCC1)NCCC(=O)O)C(=O)NCc1ccc(C(=N)N)cc1 | 1.8 | 2.8 | – | > 44 | – | – | 3 | – | 0.8 | – | 5.2 | > 19 | – | – | –
N=C(N)NCCC[C@H](NC(=O)[C@@H](CC1CCCCC1)NCC(=O)O)C(=O)NCc1ccc(C(=N)N)cc1 | 2.8 | 0.47 | – | – | – | – | 1 | – | 0.1 | – | 1.3 | – | – | – | –
N#Cc1ccc(CC(NC(=O)[C@@H](CC2CCCCC2)NCC(=O)O)C(=O)NCc2ccc(C(=N)N)cc2)cc1 (mixture of isomers) | 5.4 | 3.8 | – | – | – | – | 2 | – | 1.1 | – | 3.8 | – | – | – | –

Now from value to compound, other results behind:

Ratio IC50 [1] | IC50 [2] [µM] | inhibition [3] | IC50 [4] [µM] | IC50 [5] [µM] | Ki [6] [µM] | Ki [7] [µM] | IC50 [8] [µM] | Ki [10] [µM] | chromatographic logD [11] | IC50 [12] [µM] | Ki [13] [µM] | Ki [14] [µM] | SMILES | Activity [9] | Activity [15]
23 | 0.92 | inactive | > 44 | > 133 | > 100 | 12 | > 130 | 0.3 | < 0 | 22 | > 19 | > 43 | N=C(N)c1ccc(CNC(=O)C(CCC2CCNCC2)NC(=O)[C@@H](CC2CCCCC2)NCC(=O)O)cc1 (mixture of isomers) | Active | –
6.9 | 0.13 | – | 0.58 | – | – | 0.5 | > 44 | 0.04 | – | 0.9 | 0.3 | > 15 | N=C(N)c1ccc(CNC(=O)[C@H](Cc2ccc(N)cc2)NC(=O)[C@@H](CC2CCCCC2)NCC(=O)O)cc1 | – | –
5.3 | 0.98 | – | – | – | – | 3 | – | 0.3 | – | 5.2 | – | – | N=C(N)c1ccc(CNC(=O)[C@H](Cc2ccc3ccccc3c2)NC(=O)[C@@H](CC2CCCCC2)NCC(=O)O)cc1 | – | –
9.1 | 0.67 | – | – | – | – | 3 | – | 0.2 | – | 6.1 | – | – | N=C(N)c1ccc(CNC(=O)[C@H](Cc2ccccc2)NC(=O)[C@@H](CC2CCCCC2)NCC(=O)O)cc1 | – | –
1.2 | 1.6 | – | – | – | – | 1 | – | 0.5 | – | 1.9 | – | – | N=C(N)NCCC[C@H](NC(=O)[C@H](N)C1CCCCC1)C(=O)NCc1ccc(C(=N)N)cc1 | – | –
1 | > 44 | – | – | – | – | – | – | – | – | > 44 | – | – | N=C(N)c1ccc(CNC(=O)C(CCC2CCNCC2)NC(=O)[C@@H](NCC(=O)O)C2CCCCC2)cc1 (mixture of isomers) | – | –
21 | 1.7 | 40% | > 44 | 8.9 | 7 | 19 | 48 | 0.5 | 0.93 | 36 | > 19 | 16 | N=C(N)c1ccc(CNC(=O)C2(NC(=O)[C@H](NCC(=O)O)C3CCCCC3)Cc3ccccc3C2)cc1 | – | Active
1.3 | 5.6 | – | – | – | – | 4 | – | 1.6 | – | 7 | – | – | N=C(N)c1ccc(CNC(=O)[C@H](CC2CCCN2)NC(=O)[C@@H](CC2CCCCC2)NCC(=O)O)cc1 (mixture of isomers) | – | –
9.1 | 1.3 | – | – | – | – | 6 | – | 0.4 | – | 12 | – | – | N=C(N)c1ccc(CNC(=O)C(CC2CCNCC2)NC(=O)[C@@H](CC2CCCCC2)NCC(=O)O)cc1 (mixture of isomers) | – | –
